Measured values as given in ChEMBL document CHEMBL5385869, “Novel 4-aminoquinolines: Synthesis, inhibition of the Mycobacterium tuberculosis enoyl-acyl carrier protein reductase, antitubercular activity, SAR, and preclinical evaluation” (Eur J Med Chem, 2023).
pIC50, pKd, pKi: −log10 of the molar value. Values after ≈ are worked out from the molar mass of the structure shown. Active and inactive are the calls of the source. No cut-off for these calls is given here.

Tests used:
[1] = tested on: Mycobacterium tuberculosis; experiment: Antibacterial activity against pan-sensitive Mycobacterium tuberculosis H37Rv ATCC 27294 measured after 7 days by resazurin dye based assay; format: functional; conditions: H37Rv ATCC 27294, 168 h, time 7 day
Procedure, shortened: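 Resazurin reduction microplate assay (REMA) in Middlebrook 7H9 broth with 10% ADC and 5% DMSO. Compounds come from 2 mg/mL DMSO stocks and are 2-fold serially diluted, top concentration 0.08–40 μg/mL depending on solubility. MIC is the lowest concentration preventing the blue-to-pink colour change. Three independent experiments; the reported value is the modal or the highest value.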

[2] = target: T1, Enoyl-[acyl-carrier-protein] reductase [NADH] (Mycobacterium tuberculosis, UniProt P9WGR1); experiment: Inhibition of Mycobacterium tuberculosis InhA-catalysed chemical reaction in presence of NADH measured for 1 min by UV/Visible spectrophotometry
T1 sequence (P9WGR1 whole entry): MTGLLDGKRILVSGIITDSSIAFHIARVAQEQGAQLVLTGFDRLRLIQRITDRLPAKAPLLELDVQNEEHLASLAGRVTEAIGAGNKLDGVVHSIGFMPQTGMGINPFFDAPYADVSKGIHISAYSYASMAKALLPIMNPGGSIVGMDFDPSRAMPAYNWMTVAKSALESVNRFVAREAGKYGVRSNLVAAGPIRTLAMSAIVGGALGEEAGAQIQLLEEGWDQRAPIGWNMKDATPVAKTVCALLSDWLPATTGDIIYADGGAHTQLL
Procedure, shortened: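 Recombinant MtInhA reaction at 25 °C in 100 mM Pipes pH 7.0, started by adding 2.2 μM enzyme and followed for 1 min. Substrate is DD-CoA, made from 2-trans-dodecenoic acid and CoA.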

[3] = target: T1, Enoyl-[acyl-carrier-protein] reductase [NADH]; experiment: Noncompetitive inhibition of Mycobacterium tuberculosis InhA using DD-CoA as substrate assessed as inhibition constant for enzyme-substrate-inhibitor ternary complex in presence of varying concentrations of NADH by double reciprocal plot analysis
[4] = target: T1, Enoyl-[acyl-carrier-protein] reductase [NADH]; experiment: Noncompetitive inhibition of Mycobacterium tuberculosis InhA using DD-CoA as substrate assessed as inhibition constant for enzyme-inhibitor binary complex in presence of varying concentrations of NADH by double reciprocal plot analysis
[5] = target: T2, Enoyl-[acyl-carrier-protein] reductase [NADH] (Mycobacterium tuberculosis) (UniProt P9WGR1); experiment: Binding affinity to Mycobacterium tuberculosis InhA assessed as change in enthalpy at 250 uM in presence of NADH by fluorescence spectroscopy
T2 sequence (whole entry): T1 sequence (P9WGR1 whole entry)

[6] = target: T2, Enoyl-[acyl-carrier-protein] reductase [NADH] (Mycobacterium tuberculosis); experiment: Binding affinity to Mycobacterium tuberculosis InhA assessed as change in entropy at 250 uM in presence of NADH by fluorescence spectroscopy
[7] = Cytotoxicity against African green monkey Vero cells assessed as reduction in cell viability incubated for 72 hrs by MTT assay; format: toxicity, cell-based; conditions: chlorocebus sabaeus
Procedure, shortened: (§1)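 Cells grown in DMEM with 10% FBS. HepG2 seeded at 4 × 10³ and Vero at 2 × 10³ cells/well, 24 h before dosing. Compounds at 1, 5 and 20 μM in 1% DMSO for 72 h at 37 °C, 5% CO2. MTT readout: 5 mg/mL reagent for 4 h, absorbance at 595 nm. Neutral red readout: 25 μg/mL dye for 3 h, then acid-ethanol desorb. Viability is expressed relative to 1% DMSO controls.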

[8] = Cytotoxicity against human HepG2 cells assessed as reduction in cell viability incubated for 72 hrs by MTT assay; format: toxicity, cell-based; procedure, shortened: as §1
[9] = Selectivity index, ratio of CC50 for African green monkey Vero cells by neutral red uptake assay to MIC for pan-sensitive Mycobacterium tuberculosis H37Rv ATCC 27294; format: toxicity, cell-based; conditions: read-out: Selectivity Index
[10] = Cytotoxicity against human HepG2 cells assessed as reduction in cell viability incubated for 72 hrs by neutral red uptake assay; format: toxicity, cell-based; procedure, shortened: as §1
[11] = target: T1, Enoyl-[acyl-carrier-protein] reductase [NADH]; experiment: Binding affinity to Mycobacterium tuberculosis InhA assessed as dissociation constant at 250 uM at 25 degreeC in presence of NADH by fluorescence spectroscopy
Procedure, shortened: (§2)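 Titration of pre-formed MtInhA:NADH complex (2 mL of 3 μM enzyme with 20 μM NADH), adding microliter aliquots of 250 μM ligand stock with dilution kept ≤1%. Intrinsic fluorescence read at 295 nm excitation, 310–500 nm emission. Temperatures 15, 20, 25 and 30 °C. KD is fitted to a hyperbolic isotherm. ΔH°, ΔS° and ΔG° come from van't Hoff analysis of KD across temperatures.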

[12] = Selectivity index, ratio of CC50 for human HepG2 cells by MTT assay to MIC for pan-sensitive Mycobacterium tuberculosis H37Rv ATCC 27294; format: toxicity; conditions: read-out: Selectivity Index
[13] = target: T1, Enoyl-[acyl-carrier-protein] reductase [NADH]; experiment: Competitive inhibition of Mycobacterium tuberculosis InhA using varying concentrations of DD-CoA as substrate assessed as inhibition constant for enzyme-inhibitor binary complex in presence of NADH by Lineweaver-Burk plot analysis
Procedure, shortened: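 Steady-state kinetics with recombinant MtInhA in 100 mM Pipes pH 7.0 at 25 °C. NADH fixed at 60 μM, DD-CoA varied 15–135 μM, inhibitor at fixed-varied levels of 0.2–4 μM. Kis is fitted to the competitive inhibition equation.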

[14] = target: T2, Enoyl-[acyl-carrier-protein] reductase [NADH] (Mycobacterium tuberculosis); experiment: Time dependent inhibition of Mycobacterium tuberculosis InhA
[15] = Selectivity index, ratio of CC50 for African green monkey Vero cells by MTT assay to MIC for pan-sensitive Mycobacterium tuberculosis H37Rv ATCC 27294; format: toxicity, cell-based; conditions: read-out: Selectivity Index
[16] = Selectivity index, ratio of CC50 for human HepG2 cells by neutral red uptake assay to MIC for pan-sensitive Mycobacterium tuberculosis H37Rv ATCC 27294; format: toxicity; conditions: read-out: Selectivity Index
[17] = Cytotoxicity against African green monkey Vero cells assessed as reduction in cell viability incubated for 72 hrs by neutral red uptake assay; format: toxicity, cell-based; conditions: chlorocebus sabaeus; procedure, shortened: as §1
[18] = target: T2, Enoyl-[acyl-carrier-protein] reductase [NADH] (Mycobacterium tuberculosis); experiment: Binding affinity to Mycobacterium tuberculosis InhA assessed as gibbs free energy change at 250 uM in presence of NADH by fluorescence spectroscopy; procedure, shortened: as §2
[19] = tested on: Mycobacterium tuberculosis; experiment: Antibacterial activity against Mycobacterium tuberculosis H37Rv ATCC 27294 infected in CF-1 mouse assessed as reversal of bacterial growth in spleen at 300 uM/kg, po administered daily for 14 days starting from 7 days post infection; format: functional, organism-based; conditions: time 14.0 day
Procedure, shortened: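 Mice treated by gavage from 7 days post-infection for 14 days, daily, at 300 or 450 μM/kg. Lungs and spleen homogenized in saline and plated for CFU. Comparisons are against vehicle and early-control groups.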

| Compound | MIC [1] | pIC50 [2] | also measured |
| --- | --- | --- | --- |
| CCCc1ccc(Nc2cc(C)nc3ccc(C(=O)OCC)cc23)cc1 | 14.3 µM (≈ 4.98 µg/mL) | 4.71 |  |
| CCOC(=O)c1ccc2nc(C)cc(Nc3ccc(N4CCN(Cc5ccccc5)CC4)cc3)c2c1 | 10.4 µM (≈ 5 µg/mL) | 4.58 |  |
| Cc1cc(Nc2ccc(-n3cccn3)cc2)c2cc(Br)ccc2n1 | 3.3 µM (≈ 1.25 µg/mL) | 5.31 |  |
| Cc1cc(Nc2ccc(N3CCC(C)CC3)cc2)c2cc(Br)ccc2n1 | 0.7 µM (≈ 0.287 µg/mL) | 5.85 | pKi [3]: 6.16; pKi [4]: 6.14; deltaH [5]: -5.6 kcal/mol; deltaS [6]: 8.3 cal/mol/K; CC50 at 72 h [7]: 9.7 µM; CC50 at 72 h [8]: 5.3 µM; selectivity ratio [9]: 8.9; CC50 at 72 h [10]: 12.2 µM; pKd [11]: 5.90; selectivity ratio [12]: 7.6; pKi [13]: 6.10; TDI [14]: inactive; selectivity ratio [15]: 13.8; selectivity ratio [16]: 17.4; CC50 at 72 h [17]: 6.2 µM; deltaG [18]: -8 kcal/mol |
| Cc1cc(Nc2ccc(N3CCCCC3)cc2)c2cc([N+](=O)[O-])ccc2n1 | 6.9 µM (≈ 2.5 µg/mL) | 4.73 |  |
| CCOc1ccc2nc(C)cc(Nc3ccc(N4CCCCC4)cc3)c2c1 | 6.9 µM (≈ 2.49 µg/mL) | 5.02 |  |
| Cc1cc(Nc2ccc(N3CCCCC3)cc2)c2cc(C(C)C)ccc2n1 | 6.9 µM (≈ 2.48 µg/mL) | 5.09 |  |
| CCOC(=O)c1ccc2nc(C)cc(Nc3ccc(CN4CCCCC4)cc3)c2c1 | 49.6 µM (≈ 20 µg/mL) | < 4.30 |  |
| CCCCc1ccc(Nc2cc(C)nc3ccc(C(=O)OCC)cc23)cc1 | 6.9 µM (≈ 2.5 µg/mL) | 4.95 |  |
| CCOC(=O)c1ccc2nc(C)cc(Nc3ccc(-n4cnc5ccccc54)cc3)c2c1 | > 47.3 µM | 4.38 |  |
| Cc1cc(Nc2ccc(N3CCCCC3)cc2)c2cc(N(C)C)ccc2n1 | 6.9 µM (≈ 2.49 µg/mL) | 4.70 |  |
| CCOC(=O)c1ccc2nc(C)cc(Nc3ccc(N4CCC(C)CC4)cc3)c2c1 | 6.2 µM (≈ 2.5 µg/mL) | 4.96 |  |
| CCc1cc(Nc2ccc(N3CCCCC3)cc2)c2cc(Br)ccc2n1 | 0.75 µM (≈ 0.308 µg/mL) | 5.81 |  |
| CC[C@@H](CO)NCCN[C@@H](CC)CO |  |  | Activity [19]: inactive |
| CCOC(=O)c1ccc2nc(C)cc(Nc3ccc(-n4cccn4)cc3)c2c1 | > 6.7 µM | 5.10 |  |
| Cc1cc(Nc2ccc(N3CCCCC3)cc2)c2cc(F)ccc2n1 | 14.9 µM (≈ 5 µg/mL) | 4.42 |  |
| CCOC(=O)c1ccc2nc(C)cc(Nc3ccc(N4CCSCC4)cc3)c2c1 | > 12.3 µM | < 4.30 |  |
| CCOC(=O)c1ccc2nc(C)cc(Nc3ccc(N4CCCC4)cc3)c2c1 | 13.3 µM (≈ 4.99 µg/mL) | 4.66 |  |
| CCc1cc(Nc2ccc(N3CCCCC3)cc2)c2cc(Cl)ccc2n1 | 1.7 µM (≈ 0.622 µg/mL) | 5.54 |  |
| CO[C@H]1/C=C/O[C@@]2(C)Oc3c(C)c(O)c4c(O)c(c(/C=N/N5CCN(C)CC5)c(O)c4c3C2=O)NC(=O)/C(C)=C\C=C\[C@H](C)[C@H](O)[C@@H](C)[C@@H](O)[C@@H](C)[C@H](OC(C)=O)[C@@H]1C [RIFAMPIN] | 0.05 µM (≈ 0.0411 µg/mL) |  |  |
| Cc1cc(Nc2ccc(N3CCC(c4ccccc4)CC3)cc2)c2cc(Br)ccc2n1 | 1.33 µM (≈ 0.628 µg/mL) | < 4.30 |  |
| CCOC(=O)c1ccc2nc(C)cc(Nc3ccc(C(=O)N4CCCC4)cc3)c2c1 | > 49.6 µM | 4.35 |  |
| Cc1ccc2nc(C)cc(Nc3ccc(N4CCCCC4)cc3)c2c1 | 7.5 µM (≈ 2.49 µg/mL) | 4.76 |  |
| Cc1cc(Nc2ccc(N3CCCCC3)cc2)c2cc(C#N)ccc2n1 | 14.6 µM (≈ 5 µg/mL) | 4.71 |  |
| CCOC(=O)c1ccc2nc(C)cc(Nc3ccc(N4CCOCC4)cc3)c2c1 | 51.1 µM (≈ 20 µg/mL) | 4.71 |  |
| Cc1cc(Nc2ccc(N3CCCC3CO)cc2)c2cc(Br)ccc2n1 (stereo not given) | 12.1 µM (≈ 4.99 µg/mL) | < 4.30 |  |
| COc1ccc2nc(C)cc(Nc3ccc(N4CCCCC4)cc3)c2c1 | 3.6 µM (≈ 1.25 µg/mL) | 5.33 |  |
| CCOC(=O)c1ccc2nc(C)cc(Nc3ccc(CC)cc3)c2c1 | 29.9 µM (≈ 10 µg/mL) | 4.38 |  |
